Assay results: ChEMBL document CHEMBL1933033, “Cytotoxic withanolide constituents of Physalis longifolia” (J Nat Prod, 2011)

Columns and labels:
[1] = Cytotoxicity against human JMAR cells after 72 hrs by MTS assay; format: functional, cell-based
How it was run: (§1)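 MTS viability assay on HNSCC (JMAR, MDA-1986), melanoma (B16F10, SKMEL-28) and normal fetal fibroblast (MRC-5) cells. Pure compounds tested at ten concentrations from 50 nM to 20 μM. IC50 values derived from the concentration series.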

[2] = Cytotoxicity against human […] cells after 72 hrs by MTS assay; format: cell-based; how it was run: as §1
B16-F10 = experiment: Cytotoxicity against mouse B16F10 cells after 72 hrs by MTS assay; format: functional, cell-based; details: B16-F10, 72 h; how it was run: as §1
SK-MEL-28 = experiment: Cytotoxicity against human SK-MEL-28 cells after 72 hrs by MTS assay; format: functional, cell-based; details: SK-MEL-28, 72 h; how it was run: as §1
[3] = Cytotoxicity against human MDA1986 cells after 72 hrs by MTS assay; format: functional, cell-based; details: MDA1986, 72 h; how it was run: as §1

Measured: IC50

CC1=C(CO[C@@H]2O[C@H](CO)[C@@H](O)[C@H](O)[C@H]2O)C[C@H]([C@@H](C)[C@H]2CC[C@H]3[C@@H]4CCC5=C(C(=O)C[C@H](O)C5)[C@H]4CC[C@]23C)OC1=O [WITHALONGOLIDE M]
> 10 µM: all assays above

CC1=C(CO[C@@H]2O[C@H](CO)[C@@H](O)[C@H](O)[C@H]2O)C[C@H]([C@@H](C)[C@H]2CC[C@H]3[C@@H]4CC(=O)C5=C(CC[C@@H](O)C5)[C@H]4CC[C@]23C)OC1=O [WITHALONGOLIDE N]
> 10 µM: all assays above

CC1=C(CO[C@@H]2O[C@H](CO)[C@@H](O)[C@H](O)[C@H]2O)C[C@H]([C@@H](C)[C@H]2CC[C@H]3[C@@H]4C[C@H](O)c5cccc(O)c5[C@H]4CC[C@]23C)OC1=O [WITHALONGOLIDESAPONIN]
> 10 µM: all assays above
